Bioassay records: PubChem BioAssay, several laboratories
Sampled rows, rich in hits. Any-hit rate of the full collection: about 4.1%.
ATG4B inhibitor – blocks human ATG4B protease cleavage of LC3 substrate; 340,000 compounds, 0.51% hits; inhibition, % at 8.33 µM; Q9Y4P1; AID 504462; ATG4B cleavage of LC3-PLA2, NBD-HPC fluorescence, 1 h; in the data active = inhibition above about 40%
Target sequence (Q9Y4P1 whole entry, looked up): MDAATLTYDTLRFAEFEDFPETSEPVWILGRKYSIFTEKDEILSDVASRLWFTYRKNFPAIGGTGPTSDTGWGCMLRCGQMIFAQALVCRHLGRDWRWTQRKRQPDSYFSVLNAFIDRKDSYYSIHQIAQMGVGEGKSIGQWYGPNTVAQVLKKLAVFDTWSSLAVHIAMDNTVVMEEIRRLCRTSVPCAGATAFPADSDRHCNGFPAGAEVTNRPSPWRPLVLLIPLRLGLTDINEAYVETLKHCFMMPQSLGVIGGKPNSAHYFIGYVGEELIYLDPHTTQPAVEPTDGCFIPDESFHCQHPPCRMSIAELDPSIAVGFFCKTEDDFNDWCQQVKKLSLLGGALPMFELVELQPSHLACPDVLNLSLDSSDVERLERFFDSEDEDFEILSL
MPTP inh – blocks calcium-induced mitochondrial swelling | isolated mouse mitochondria, Ca2+ swelling absorbance, 30 min | inhibition, % at 10 µM | 360,000 compounds, 1.4% hits | AID 602449;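 active = inhibition of 50% or more, scaled per plate between neutral and stimulator controls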;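 also: 0% = DMSO wells given calcium and 100% = 1 mM EGTA wells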
SMARCA2 act – activators of SMARCA2 function; MG213 cells, MMTV-luciferase reporter, dexamethasone, overnight; activation, % at 9.1 µM; 370,000 compounds, 1% hits; AID 652017; in the data active = activation above about 7.8%;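 also: 0% = vehicle wells and 100% = reference activator wells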
MC4R barr agon – activates human MC4R beta-arrestin recruitment | U2OS MC4R beta-arrestin complementation, luminescence; percent of melanotan II response, DMSO zero | activation, % at 8.9 µM | 360,000 compounds, 0.98% hits | AID 540308;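 active = activation above a per-plate cutoff, the mean activation of sample wells on that plate plus 3 SD, cut at about 8% in these data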
MC4R antagonist – antagonists of human melanocortin 4 receptor (MC4R); AID 540295; 360,000 compounds, 0.48% hits; P32245; MC4R-expressing cells, MTII-stimulated cAMP, LANCE TR-FRET; inhibition, % at 6.5 µM;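 active = inhibition above its plate's cutoff, the mean of tested wells on that plate plus 3 SD, cut at about 29% in these data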;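 also: 0% = Melanotan II alone and 100% = Melanotan II plus saturating MCL0020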
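System – human MC4R-expressing U2OS cells · Also added – Melanotan II · Dosing – one concentration, 6.5 µM nominal · Timing – 30-min compound, 1-h challenge, 1-h detection, room temperature · Measured by – Eu-cAMP/anti-cAMP TR-FRET, emission 671 nm · Replicates – singlicate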
MPTP counter – membrane potential counter-screen of mitochondrial pore inhibitors | isolated mitochondria, Rhodamine 123 fluorescence | AID 624504 | 5,000 compounds, 78% hits | shares compounds with MPTP inh | inhibition, % at 10 µM; in the data active = inhibition above about 22%;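 also: 0% = DMSO vehicle and 100% = positive control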
MPTP swell DR – dose response confirmation of mitochondrial permeability transition pore inhibitors. shares compounds with MPTP inh. isolated mitochondria swelling, absorbance. IC50, µM. 780 compounds, 58% hits. AID 651561; in the data active = IC50 below about 20 µM
MPTP counter DR – active in counter-screen for permeability transition pore inhibitors; AID 651564; 780 compounds, 49% hits; shares compounds with MPTP inh; IC50, µM; isolated mitochondria counterscreen, fluorescence read-out; in the data active = IC50 below about 80 µM
An asterisk follows results filed as active; nt = not tested or not shown.

SMILES	ATG4B inhibitor	MPTP inh	SMARCA2 act	MC4R barr agon	MC4R antagonist	MPTP counter	others
CCC(=Nc1ccc2c(c1)CCC2)c1c(O)n(C)c(=O)n(C)c1=O	2	-4	-6	0	6	nt
Cc1cc(OCC(=O)O)c2c3c(c(=O)oc2c1)CCCC3	3	-3	2	1	0	nt
CCOC(=O)[C@]12Cc3c(cc(OC)c(OC)c3OC)[C@H]1N(C1CCCCC1)C(=O)c1ccccc12	nt	-3	-9	nt	nt	nt
CC(C)OC(=O)C1C(c2ccc(I)cc2)CC2CCC1N2C (stereo not drawn)	nt	nt	1	nt	nt	nt
Cc1ccc(Cl)cc1N1CCN(CCN)CC1	4	78*	-2	0	0	-8	MPTP swell DR=12*;MPTP counter DR=>80
CSc1ccc(C(=O)C2CCCN(Cc3cc4ccccc4[nH]3)C2)cc1 (stereo not drawn)	21	58*	0	3	0	-8	MPTP swell DR=5.9*;MPTP counter DR=25*
N#CC(C#N)=C(C#N)c1ccc(Nc2ccccc2)cc1	5	118*	-2	-2	-1	61*
Cc1cc(OC(=O)c2ccco2)c2c3c(c(=O)oc2c1)CCCC3	3	104*	0	-1	6	87*
c1ccc(Nc2ccc(Nc3ccccc3)cc2)cc1	3	3	-1	2	-3	nt
CNCC(O)c1cccc(OC(=O)c2ccccc2C)c1 (stereo not drawn)	-1	61*	1	0	-2	-5	MPTP swell DR=8.9*;MPTP counter DR=>80
COc1cccc(CCNCc2ccc(SC)cc2)c1	2	88*	-1	7	-6	-11	MPTP swell DR=13*;MPTP counter DR=>80
O=C(NCCN1CCC2(CC1)C(=O)NCN2c1ccccc1)c1cccs1	nt	nt	-5	nt	nt	nt
CN1/C(=C\C=C2C(=O)NC(=O)NC2=O)C(C)(C)c2ccccc21	-4	-1	3	-3	-19	nt
Cc1cc(O)c2c3c(c(=O)oc2c1)CCC(C)C3 (stereo not drawn)	-2	57*	-2	1	-10	89*
CN(C)c1ccc(/C=C/C=C2/C(=O)NC(=O)N(c3ccccc3)C2=O)cc1	0	51*	0	-3	12	-28
O=C(NCCN1CCC2(CC1)C(=O)NCN2c1ccccc1)c1ccccc1F	nt	nt	1	nt	nt	nt
CSc1ccc(C(=O)C2CCCN(Cc3cccnc3)C2)cc1 (stereo not drawn)	-12	0	1	-2	5	nt
COC(=O)C1CC(OC(C)=O)C(=O)[C@H]2C1(C)CC[C@H]1C(=O)OC(c3ccoc3)CC12C (stereo partly drawn)	nt	nt	-4	nt	nt	nt
Cc1cc(OC(=O)c2cccs2)c2c3c(c(=O)oc2c1)CCCC3	0	68*	-2	-1	-2	86*
COC(=O)c1ccc(COc2cc(C)cc3oc(=O)c4c(c23)CCCC4)o1	-6	4	-2	1	-14	nt
CCOc1cc(C)cc2oc(=O)c3c(c12)CCCC3	-3	-1	-1	-2	2	nt
CNCC[C@H](Oc1cccc2ccccc12)c1cccs1	-6	94*	-4	1	3	-13	MPTP swell DR=3.9*;MPTP counter DR=68*
c1ccc(-c2nc3ccccc3nc2-c2ccc(CN3CCC(n4nnc5ccccc54)CC3)cc2)cc1	nt	nt	-3	nt	nt	nt
CCN(CCCl)c1cc(CN(C)C)cc(NC(=O)c2ccc(C(=O)Nc3cc(CN(C)C)cc(N(CC)CCCl)c3)cc2)c1	20	82*	-2	-1	-1	-32
COC(=O)C1=C(c2ccc(OC(F)(F)F)cc2)C[C@@H]2CC[C@H]1N2C(=O)NCc1ccco1	nt	nt	-3	nt	nt	nt
CC[C@]12CCN(CC3(O)CC3)C(Cc3ccc(O)cc31)C2(C)C	nt	nt	3	nt	nt	nt
Cc1ccccc1C(=O)NCCN1CCC2(CC1)C(=O)NCN2c1ccccc1	nt	nt	-3	nt	nt	nt
CCOC(=O)c1ccc(N=C(CC)c2c(O)n(C)c(=O)n(C)c2=O)cc1	-3	90*	-2	-1	11	3	MPTP swell DR=2.1*;MPTP counter DR=23*
O=c1[nH]c2ccccc2n1C1CCN(C(c2cc3ccccc3o2)c2nnnn2-c2ccc3c(c2)OCCO3)CC1 (stereo not drawn)	nt	-1	-4	nt	nt	nt
